From ChEMBL document CHEMBL4321796, “Proteolysis Targeting Chimeras for the Selective Degradation of Mcl-1/Bcl-2 Derived from Nonselective Target Binding Ligands” (J Med Chem, 2019)
Calls of active or inactive are those of the source. No cut-off for these calls is given here.

Assays:
[1] = test system: NCI-H23; test: Cytotoxicity against human H23 cells assessed as effect on PARP cleavage at 0.3 to 10 uM incubated for 12 hrs by Western blot analysis; type: functional, cell-based
Method in brief: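 H23 cells grown in RPMI1640 with 10% FBS at 37°C, 5% CO2, treated 12 h over a concentration gradient. Mcl-1 and PARP cleavage read by immunoblot: NP-40 lysis buffer with protease inhibitors, BCA-normalized SDS-PAGE, PVDF, ECL detection; n=3 independent samples.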

[2] = target: T1, Protein cereblon/Induced myeloid leukemia cell differentiation protein Mcl-1 (Homo sapiens, UniProt Q07820+Q96SW2); test: Induction of CRBN-mediated Mcl-1 degradation in human HeLa cells assessed as relative abundance at 10 uM after 12 hrs by Western blot analysis (reference value: 1); type: cell-based
T1 sequence (Q07820 whole entry, looked up): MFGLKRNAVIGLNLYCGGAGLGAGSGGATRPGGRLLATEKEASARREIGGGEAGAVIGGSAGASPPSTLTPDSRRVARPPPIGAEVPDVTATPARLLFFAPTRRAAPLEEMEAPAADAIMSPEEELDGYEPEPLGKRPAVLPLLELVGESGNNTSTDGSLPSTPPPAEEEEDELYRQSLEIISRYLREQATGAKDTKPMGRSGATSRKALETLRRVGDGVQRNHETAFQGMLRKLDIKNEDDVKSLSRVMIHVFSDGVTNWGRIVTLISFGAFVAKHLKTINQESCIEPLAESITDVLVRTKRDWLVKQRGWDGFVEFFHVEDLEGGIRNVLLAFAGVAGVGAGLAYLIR
T1 sequence (Q96SW2 whole entry, looked up): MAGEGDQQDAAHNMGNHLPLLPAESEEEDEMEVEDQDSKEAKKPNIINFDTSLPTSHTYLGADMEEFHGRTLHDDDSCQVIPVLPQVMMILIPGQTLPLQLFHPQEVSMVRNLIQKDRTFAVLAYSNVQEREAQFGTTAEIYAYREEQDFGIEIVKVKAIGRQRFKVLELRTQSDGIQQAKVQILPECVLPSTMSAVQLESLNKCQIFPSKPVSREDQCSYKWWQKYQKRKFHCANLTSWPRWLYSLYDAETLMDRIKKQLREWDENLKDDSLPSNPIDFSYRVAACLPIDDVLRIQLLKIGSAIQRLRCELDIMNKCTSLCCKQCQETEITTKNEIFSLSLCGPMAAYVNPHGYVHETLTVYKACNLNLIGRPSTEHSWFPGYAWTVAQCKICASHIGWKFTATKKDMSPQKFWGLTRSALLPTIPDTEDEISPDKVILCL

[3] = target: T2, Protein cereblon/Apoptosis regulator Bcl-2 (Homo sapiens, UniProt P10415+Q96SW2); test: Induction of CRBN-mediated Bcl-2 degradation in human HeLa cells assessed as relative abundance at 10 uM measured at 24 hrs by Western blot analysis (reference value: 1); type: cell-based
T2 sequence (P10415 whole entry, looked up): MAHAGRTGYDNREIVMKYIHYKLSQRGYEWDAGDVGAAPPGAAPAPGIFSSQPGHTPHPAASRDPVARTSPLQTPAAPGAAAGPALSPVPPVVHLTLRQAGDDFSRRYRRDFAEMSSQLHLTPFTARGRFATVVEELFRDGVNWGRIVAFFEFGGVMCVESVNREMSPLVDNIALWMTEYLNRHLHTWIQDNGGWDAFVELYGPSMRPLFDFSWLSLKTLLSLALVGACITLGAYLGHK
T2 sequence (Q96SW2 whole entry, looked up): as the sequence (Q96SW2 whole entry, looked up) above
Method in brief: (§1)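 HeLa cells in DMEM with 10% FBS, exposed to 10 µM compound over a 0–24 h time course. Mcl-1 and Bcl-2 detected by immunoblot (NP-40 lysis, BCA-equalized SDS-PAGE, PVDF, ECL) and quantified relative to DMSO control; mean ± s.d., n=3 independent samples.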

[4] = target: Apoptosis regulator Bcl-2 (Homo sapiens, UniProt P10415); test: Inhibition of biotinylated Bim peptide (81 to 106 residues) binding to His-tagged human Bcl-2 expressed in Escherichia coli BL21 (DE3) cells preincubated for 1 hr followed by biotinylated Bim peptide addition measured after 2 hrs by ELISA
Apoptosis regulator Bcl-2, sequence (P10415 whole entry, the tested form may be a part): as the sequence (P10415 whole entry, looked up) above
Method in brief: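 Inhibitor serially diluted (100–0.1 µM) from 10 mM DMSO stock, preincubated 1 h with 200 nM His-tagged protein in PBS (final DMSO 4%), then added 2 h to streptavidin plates holding biotin-Bim (plated at 0.09 mg/mL). Incubations at 4 °C. Detection with HRP anti-His, TMB 30 min, H2SO4 stop, A450. IC50 averaged from three independent experiments, with SD.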

[5] = target: T1, Protein cereblon/Induced myeloid leukemia cell differentiation protein Mcl-1; test: Induction of CRBN-mediated Mcl-1 degradation in human HeLa cells at 10 uM by Western blot analysis; type: cell-based; details: TDE = time-dependent effect
[6] = target: T2, Protein cereblon/Apoptosis regulator Bcl-2; test: Induction of CRBN-mediated Bcl-2 degradation in human HeLa cells assessed as relative abundance at 1 uM after 12 hrs by Western blot analysis (reference value: 1); type: cell-based
[7] = target: Protein cereblon/Bcl-2-like protein 1 (Homo sapiens) (UniProt Q07817+Q96SW2); test: Induction of CRBN-mediated Bcl-xl degradation in human HeLa cells at 10 uM incubated for 12 hrs by Western blot analysis; type: cell-based
Protein cereblon/Bcl-2-like protein 1 (Homo sapiens), sequence (Q07817 whole entry, looked up): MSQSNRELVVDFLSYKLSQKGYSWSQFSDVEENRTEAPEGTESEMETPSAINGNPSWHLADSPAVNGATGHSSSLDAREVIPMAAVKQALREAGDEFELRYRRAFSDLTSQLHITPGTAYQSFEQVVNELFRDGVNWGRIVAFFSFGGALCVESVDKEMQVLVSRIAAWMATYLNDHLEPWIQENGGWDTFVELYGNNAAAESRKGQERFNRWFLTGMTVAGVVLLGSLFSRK
Protein cereblon/Bcl-2-like protein 1 (Homo sapiens), sequence (Q96SW2 whole entry, looked up): as the sequence (Q96SW2 whole entry, looked up) above

[8] = target: T1, Protein cereblon/Induced myeloid leukemia cell differentiation protein Mcl-1; test: Induction of CRBN-mediated Mcl-1 degradation in human HeLa cells at 10 uM pretreated with CRBN inhibitor pomalidomide followed by compound addition by Western blot analysis; type: cell-based
[9] = target: T2, Protein cereblon/Apoptosis regulator Bcl-2; test: Induction of CRBN-mediated Bcl-2 degradation in human HeLa cells assessed as relative abundance at 0.3 uM after 12 hrs by Western blot analysis (reference value: 1); type: cell-based
[10] = target: T1, Protein cereblon/Induced myeloid leukemia cell differentiation protein Mcl-1; test: Induction of CRBN-mediated Mcl-1 degradation in human HeLa cells assessed as relative abundance at 3 uM after 12 hrs by Western blot analysis (reference value: 1); type: cell-based
[11] = target: T1, Protein cereblon/Induced myeloid leukemia cell differentiation protein Mcl-1; test: Induction of CRBN-mediated Mcl-1 degradation in human HeLa cells assessed as relative abundance at 10 uM measured at 8 hrs by Western blot analysis (reference value: 1); type: cell-based; method in brief: as §1
[12] = target: T1, Protein cereblon/Induced myeloid leukemia cell differentiation protein Mcl-1; test: Protac activity at CRBN/Mcl-1 in human HeLa cell lysates assessed as ternary complex formation by Western blot analysis based pull-down assay; type: subcellular; details: Lysate
Method in brief: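 HeLa lysate (25×10^6 cells, 1% Triton X-100 IP buffer), 1 mg total protein, incubated overnight with 1 µg CRBN antibody across a compound concentration gradient. Capture on protein A+G agarose, three Triton washes, boiled in loading buffer. Mcl-1, Bcl-2 and CRBN detected by immunoblotting. n=3 independent samples.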

[13] = target: T1, Protein cereblon/Induced myeloid leukemia cell differentiation protein Mcl-1; test: Induction of CRBN-mediated Mcl-1 degradation in human HeLa cells assessed as decrease in Mcl-1 level at 1 uM after 12 hrs by Western blot analysis relative to control; type: cell-based; design: scale not given: the % may be the effect or the level left
[14] = target: Protein cereblon/E3 ubiquitin-protein ligase Mdm2 (Homo sapiens) (UniProt Q00987+Q96SW2); test: Induction of CRBN-mediated MDM2 degradation in human HeLa cells at 10 uM incubated for 12 hrs by Western blot analysis; type: cell-based
Protein cereblon/E3 ubiquitin-protein ligase Mdm2 (Homo sapiens), sequence (Q00987 whole entry, looked up): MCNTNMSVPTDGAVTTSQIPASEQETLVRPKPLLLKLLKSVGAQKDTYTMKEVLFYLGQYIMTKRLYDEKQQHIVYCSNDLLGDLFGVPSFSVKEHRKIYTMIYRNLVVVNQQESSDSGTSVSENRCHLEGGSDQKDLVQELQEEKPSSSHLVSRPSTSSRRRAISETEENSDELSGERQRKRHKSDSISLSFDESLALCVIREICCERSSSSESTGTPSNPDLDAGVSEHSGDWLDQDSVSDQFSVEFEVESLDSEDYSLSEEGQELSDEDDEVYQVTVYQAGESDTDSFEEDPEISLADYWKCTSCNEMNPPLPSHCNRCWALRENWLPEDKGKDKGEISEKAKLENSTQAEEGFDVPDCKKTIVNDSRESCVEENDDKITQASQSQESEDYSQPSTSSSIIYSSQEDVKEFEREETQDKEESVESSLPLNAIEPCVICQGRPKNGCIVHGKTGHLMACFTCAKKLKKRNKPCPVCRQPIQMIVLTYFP
Protein cereblon/E3 ubiquitin-protein ligase Mdm2 (Homo sapiens), sequence (Q96SW2 whole entry, looked up): as the sequence (Q96SW2 whole entry, looked up) above

`O=C(CCCCC(=O)NCCN1C(=O)c2cccc3c(Sc4ccc(Br)cc4)ccc(c23)C1=O)NCCCCCCNc1cccc2c1C(=O)N(C1CCC(=O)NC1=O)C2=O` (centres undefined) was tested, and the Activity [1] was “Active”, the fold change (FC) [2] was 0.1 to 0.2 and the fold change (FC) [3] was 0.9. For the same molecule, the IC50 [4] was 0.54 µM, the Activity [5] was “Tde” and the fold change (FC) [6] was 0.9 to 1. For the same molecule, the Activity [7] was “inactive”, the Activity [8] was “inactive” and the fold change (FC) [9] was 1. For the same molecule, the fold change (FC) [10] was 0.1, the fold change (FC) [11] was 0.7 and the Activity [12] was “Dose-dependent effect”. The Activity [13] was 70% and the Activity [14] was “inactive”.
